According to PMC13170702 (Nuclear medicine and biology, 2025):

Test: organ radiation dose estimates, OLINDA 2.0, ICRP-103
Assay type: in vivo, human
Summary of the method: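 Whole-body PET-MR ran as nine scans to 214 min. Organ VOIs were drawn in AMIDE, giving decay-corrected %IA per VOI; remainder = whole body minus measured organs. TIACs came from the EXM exponential model (OLINDA 1.1). Per-participant organ doses were computed in OLINDA 2.0 with 73 kg adult male or 60 kg female models. Effective dose (mSv) = organ absorbed doses × ICRP-103 tissue weighting factors.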

Compound: COC(=O)[C@@H](N)CC(=O)Nc1ccc2c(c1)Cc1cc([18F])ccc1-2 [[^18F]RP-115, methyl N^4-(7-[^18F]fluoro-9H-fluoren-2-yl)asparaginate]
- Effective dose (whole body) (F1 (189 MBq)): 4.54 mSv
- Estimated absorbed dose, Adrenals (F1 (189 MBq)): 5.94 mGy
- Estimated absorbed dose, Brain (F1 (189 MBq)): 3.21 mGy
- Estimated absorbed dose, Breasts (F1 (189 MBq)): 1.71 mGy
- Estimated absorbed dose, Colon, left (F1 (189 MBq)): 2.85 mGy
- Estimated absorbed dose, Colon, right (F1 (189 MBq)): 2.77 mGy
- Estimated absorbed dose, Esophagus (F1 (189 MBq)): 2.98 mGy
- Estimated absorbed dose, Eyes (F1 (189 MBq)): 1.59 mGy
- Estimated absorbed dose, Gallbladder wall (F1 (189 MBq)): 5.09 mGy
- Estimated absorbed dose, Heart wall (F1 (189 MBq)): 4.40 mGy
- Estimated absorbed dose, Kidneys (F1 (189 MBq)): 32.6 mGy
- Estimated absorbed dose, Liver (F1 (189 MBq)): 8.25 mGy
- Estimated absorbed dose, Lungs (F1 (189 MBq)): 10.2 mGy
- Estimated absorbed dose, Osteogenic cells (F1 (189 MBq)): 1.77 mGy
- Estimated absorbed dose, Ovaries (F1 (189 MBq)): 2.77 mGy
- Estimated absorbed dose, Pancreas (F1 (189 MBq)): 5.49 mGy
- Estimated absorbed dose, Rectum (F1 (189 MBq)): 3.34 mGy
- Estimated absorbed dose, Red marrow (F1 (189 MBq)): 2.26 mGy
- Estimated absorbed dose, Salivary glands (F1 (189 MBq)): 1.69 mGy
- Estimated absorbed dose, Small intestine (F1 (189 MBq)): 7.43 mGy
- Estimated absorbed dose, Spleen (F1 (189 MBq)): 10.1 mGy
- Estimated absorbed dose, Stomach wall (F1 (189 MBq)): 3.08 mGy
- Estimated absorbed dose, Thymus (F1 (189 MBq)): 7.59 mGy
- Estimated absorbed dose, Thyroid (F1 (189 MBq)): 2.36 mGy
- Estimated absorbed dose, Urinary bladder wall (F1 (189 MBq)): 16.2 mGy
- Estimated absorbed dose, Uterus (F1 (189 MBq)): 4.55 mGy
- Effective dose (whole body) (F2, no voiding (355 MBq)): 9.27 mSv
- Estimated absorbed dose, Adrenals (F2, no voiding (355 MBq)): 11.7 mGy
- Estimated absorbed dose, Brain (F2, no voiding (355 MBq)): 5.33 mGy
- Estimated absorbed dose, Breasts (F2, no voiding (355 MBq)): 2.78 mGy
- Estimated absorbed dose, Colon, left (F2, no voiding (355 MBq)): 4.83 mGy
- Estimated absorbed dose, Colon, right (F2, no voiding (355 MBq)): 4.76 mGy
- Estimated absorbed dose, Esophagus (F2, no voiding (355 MBq)): 5.40 mGy
- Estimated absorbed dose, Eyes (F2, no voiding (355 MBq)): 2.43 mGy
- Estimated absorbed dose, Gallbladder wall (F2, no voiding (355 MBq)): 9.31 mGy
- Estimated absorbed dose, Heart wall (F2, no voiding (355 MBq)): 6.93 mGy
- Estimated absorbed dose, Kidneys (F2, no voiding (355 MBq)): 93.4 mGy
- Estimated absorbed dose, Liver (F2, no voiding (355 MBq)): 15.5 mGy
- Estimated absorbed dose, Lungs (F2, no voiding (355 MBq)): 21.1 mGy
- Estimated absorbed dose, Osteogenic cells (F2, no voiding (355 MBq)): 2.97 mGy
- Estimated absorbed dose, Ovaries (F2, no voiding (355 MBq)): 5.90 mGy
- Estimated absorbed dose, Pancreas (F2, no voiding (355 MBq)): 7.60 mGy
- Estimated absorbed dose, Rectum (F2, no voiding (355 MBq)): 7.07 mGy
- Estimated absorbed dose, Red marrow (F2, no voiding (355 MBq)): 4.01 mGy
- Estimated absorbed dose, Salivary glands (F2, no voiding (355 MBq)): 2.62 mGy
- Estimated absorbed dose, Small intestine (F2, no voiding (355 MBq)): 9.87 mGy
- Estimated absorbed dose, Spleen (F2, no voiding (355 MBq)): 7.49 mGy
- Estimated absorbed dose, Stomach wall (F2, no voiding (355 MBq)): 5.08 mGy
- Estimated absorbed dose, Thymus (F2, no voiding (355 MBq)): 8.99 mGy
- Estimated absorbed dose, Thyroid (F2, no voiding (355 MBq)): 17.5 mGy
- Estimated absorbed dose, Urinary bladder wall (F2, no voiding (355 MBq)): 28.7 mGy
- Estimated absorbed dose, Uterus (F2, no voiding (355 MBq)): 47.6 mGy
- Effective dose (whole body) (F3 (117 MBq)): 2.27 mSv
- Estimated absorbed dose, Adrenals (F3 (117 MBq)): 3.65 mGy
- Estimated absorbed dose, Brain (F3 (117 MBq)): 1.52 mGy
- Estimated absorbed dose, Breasts (F3 (117 MBq)): 1.09 mGy
- Estimated absorbed dose, Colon, left (F3 (117 MBq)): 1.77 mGy
- Estimated absorbed dose, Colon, right (F3 (117 MBq)): 1.81 mGy
- Estimated absorbed dose, Esophagus (F3 (117 MBq)): 1.78 mGy
- Estimated absorbed dose, Eyes (F3 (117 MBq)): 1.01 mGy
- Estimated absorbed dose, Gallbladder wall (F3 (117 MBq)): 3.38 mGy
- Estimated absorbed dose, Heart wall (F3 (117 MBq)): 2.27 mGy
- Estimated absorbed dose, Kidneys (F3 (117 MBq)): 21.4 mGy
- Estimated absorbed dose, Liver (F3 (117 MBq)): 6.07 mGy
- Estimated absorbed dose, Lungs (F3 (117 MBq)): 4.63 mGy
- Estimated absorbed dose, Osteogenic cells (F3 (117 MBq)): 1.11 mGy
- Estimated absorbed dose, Ovaries (F3 (117 MBq)): 1.54 mGy
- Estimated absorbed dose, Pancreas (F3 (117 MBq)): 2.79 mGy
- Estimated absorbed dose, Rectum (F3 (117 MBq)): 1.46 mGy
- Estimated absorbed dose, Red marrow (F3 (117 MBq)): 1.39 mGy
- Estimated absorbed dose, Salivary glands (F3 (117 MBq)): 1.09 mGy
- Estimated absorbed dose, Small intestine (F3 (117 MBq)): 3.98 mGy
- Estimated absorbed dose, Spleen (F3 (117 MBq)): 3.58 mGy
- Estimated absorbed dose, Stomach wall (F3 (117 MBq)): 1.87 mGy
- Estimated absorbed dose, Thymus (F3 (117 MBq)): 2.50 mGy
- Estimated absorbed dose, Thyroid (F3 (117 MBq)): 2.20 mGy
- Estimated absorbed dose, Urinary bladder wall (F3 (117 MBq)): 1.54 mGy
- Estimated absorbed dose, Uterus (F3 (117 MBq)): 3.86 mGy
- Effective dose (whole body) (F4 (167 MBq)): 3.28 mSv
- Estimated absorbed dose, Adrenals (F4 (167 MBq)): 4.53 mGy
- Estimated absorbed dose, Brain (F4 (167 MBq)): 2.64 mGy
- Estimated absorbed dose, Breasts (F4 (167 MBq)): 1.41 mGy
- Estimated absorbed dose, Colon, left (F4 (167 MBq)): 2.41 mGy
- Estimated absorbed dose, Colon, right (F4 (167 MBq)): 2.41 mGy
- Estimated absorbed dose, Esophagus (F4 (167 MBq)): 2.41 mGy
- Estimated absorbed dose, Eyes (F4 (167 MBq)): 1.33 mGy
- Estimated absorbed dose, Gallbladder wall (F4 (167 MBq)): 3.61 mGy
- Estimated absorbed dose, Heart wall (F4 (167 MBq)): 4.15 mGy
- Estimated absorbed dose, Kidneys (F4 (167 MBq)): 28.1 mGy
- Estimated absorbed dose, Liver (F4 (167 MBq)): 6.74 mGy
- Estimated absorbed dose, Lungs (F4 (167 MBq)): 7.74 mGy
- Estimated absorbed dose, Osteogenic cells (F4 (167 MBq)): 1.45 mGy
- Estimated absorbed dose, Ovaries (F4 (167 MBq)): 2.17 mGy
- Estimated absorbed dose, Pancreas (F4 (167 MBq)): 3.86 mGy
- Estimated absorbed dose, Rectum (F4 (167 MBq)): 2.14 mGy
- Estimated absorbed dose, Red marrow (F4 (167 MBq)): 1.84 mGy
- Estimated absorbed dose, Salivary glands (F4 (167 MBq)): 1.41 mGy
- Estimated absorbed dose, Small intestine (F4 (167 MBq)): 8.53 mGy
- Estimated absorbed dose, Spleen (F4 (167 MBq)): 3.75 mGy
- Estimated absorbed dose, Stomach wall (F4 (167 MBq)): 2.46 mGy
- Estimated absorbed dose, Thymus (F4 (167 MBq)): 4.47 mGy
- Estimated absorbed dose, Thyroid (F4 (167 MBq)): 2.53 mGy
- Estimated absorbed dose, Urinary bladder wall (F4 (167 MBq)): 4.45 mGy
- Estimated absorbed dose, Uterus (F4 (167 MBq)): 6.39 mGy
- Effective dose (whole body) (Female n=4, mean±SD): 0.0223±0.0033 mSv/MBq
- Estimated dose, Adrenals (Female n=4, mean±SD): 0.0307±0.0025 mGy/MBq
- Estimated dose, Brain (Female n=4, mean±SD): 0.0152±0.0017 mGy/MBq
- Estimated dose, Breasts (Female n=4, mean±SD): 0.00866±0.00067 mGy/MBq
- Estimated dose, Esophagus (Female n=4, mean±SD): 0.0152±0.0006 mGy/MBq
- Estimated dose, Eyes (Female n=4, mean±SD): 0.00797±0.00081 mGy/MBq
- Estimated dose, Gallbladder wall (Female n=4, mean±SD): 0.0259±0.0031 mGy/MBq
- Estimated dose, Heart wall (Female n=4, mean±SD): 0.0218±0.0027 mGy/MBq
- Estimated dose, Kidneys (Female n=4, mean±SD): 0.197±0.045 mGy/MBq
- Estimated dose, Left colon (Female n=4, mean±SD): 0.0146±0.0007 mGy/MBq
- Estimated dose, Liver (Female n=4, mean±SD): 0.0449±0.0049 mGy/MBq
- Estimated dose, Lungs (Female n=4, mean±SD): 0.0499±0.0088 mGy/MBq
- Estimated dose, Osteogenic cells (Female n=4, mean±SD): 0.00899±0.00054 mGy/MBq
- Estimated dose, Ovaries (Female n=4, mean±SD): 0.0144±0.0017 mGy/MBq
- Estimated dose, Pancreas (Female n=4, mean±SD): 0.0244±0.0033 mGy/MBq
- Estimated dose, Rectum (Female n=4, mean±SD): 0.0157±0.0037 mGy/MBq
- Estimated dose, Red marrow (Female n=4, mean±SD): 0.0116±0.0005 mGy/MBq
- Estimated dose, Right colon (Female n=4, mean±SD): 0.0145±0.0009 mGy/MBq
- Estimated dose, Salivary Glands (Female n=4, mean±SD): 0.0085±0.0008 mGy/MBq
- Estimated dose, Small intestine (Female n=4, mean±SD): 0.0381±0.0098 mGy/MBq
- Estimated dose, Spleen (Female n=4, mean±SD): 0.0319±0.0150 mGy/MBq
- Estimated dose, Stomach wall (Female n=4, mean±SD): 0.0153±0.0010 mGy/MBq
- Estimated dose, Thymus (Female n=4, mean±SD): 0.0284±0.0082 mGy/MBq
